pIC50: −log10 of the molar value. Where a name gives a salt, the structure may show the parent alone.
How the values were obtained:
PDE3A = PDE3A (Homo sapiens, UniProt Q14432); assay: PDE assay kit; type: biochemical
isolated rat atria [1] = assay: Spontaneously beating isolated rat atria, atria contraction force
isolated rat atria [2] = assay: Spontaneously beating isolated rat atria, atria contraction rate; conditions: for ACR increase, percentage over the base line: compound alone, 100 μM; for isoprenaline-induced ACR in presence of compound: isoprenaline 10^-6 M + compound 10^-4 M
In short: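 Male Wistar rats (250-350 g) given reserpine 5 mg/kg i.p. 24 hr before euthanasia; thiopental 80 mg/kg i.p. anaesthesia. Whole atria hung at ~0.5 g resting tension in Krebs-Henseleit (95% O2/5% CO2, 37 °C, pH 7.4), equilibrated 30 min. Solvent or test compound (10 or 100 μM) added; after 20 min, cumulative isoprenaline. Contractions counted per minute; % increase over baseline; mean ± SEM, 5-6 experiments.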

[3] = compound 100 μM, cumulative isoprenaline
[4] = Cont: solvent + 1 μM isoprenaline (isoprenaline alone)

Chain of PDE3A (Q14432 whole entry): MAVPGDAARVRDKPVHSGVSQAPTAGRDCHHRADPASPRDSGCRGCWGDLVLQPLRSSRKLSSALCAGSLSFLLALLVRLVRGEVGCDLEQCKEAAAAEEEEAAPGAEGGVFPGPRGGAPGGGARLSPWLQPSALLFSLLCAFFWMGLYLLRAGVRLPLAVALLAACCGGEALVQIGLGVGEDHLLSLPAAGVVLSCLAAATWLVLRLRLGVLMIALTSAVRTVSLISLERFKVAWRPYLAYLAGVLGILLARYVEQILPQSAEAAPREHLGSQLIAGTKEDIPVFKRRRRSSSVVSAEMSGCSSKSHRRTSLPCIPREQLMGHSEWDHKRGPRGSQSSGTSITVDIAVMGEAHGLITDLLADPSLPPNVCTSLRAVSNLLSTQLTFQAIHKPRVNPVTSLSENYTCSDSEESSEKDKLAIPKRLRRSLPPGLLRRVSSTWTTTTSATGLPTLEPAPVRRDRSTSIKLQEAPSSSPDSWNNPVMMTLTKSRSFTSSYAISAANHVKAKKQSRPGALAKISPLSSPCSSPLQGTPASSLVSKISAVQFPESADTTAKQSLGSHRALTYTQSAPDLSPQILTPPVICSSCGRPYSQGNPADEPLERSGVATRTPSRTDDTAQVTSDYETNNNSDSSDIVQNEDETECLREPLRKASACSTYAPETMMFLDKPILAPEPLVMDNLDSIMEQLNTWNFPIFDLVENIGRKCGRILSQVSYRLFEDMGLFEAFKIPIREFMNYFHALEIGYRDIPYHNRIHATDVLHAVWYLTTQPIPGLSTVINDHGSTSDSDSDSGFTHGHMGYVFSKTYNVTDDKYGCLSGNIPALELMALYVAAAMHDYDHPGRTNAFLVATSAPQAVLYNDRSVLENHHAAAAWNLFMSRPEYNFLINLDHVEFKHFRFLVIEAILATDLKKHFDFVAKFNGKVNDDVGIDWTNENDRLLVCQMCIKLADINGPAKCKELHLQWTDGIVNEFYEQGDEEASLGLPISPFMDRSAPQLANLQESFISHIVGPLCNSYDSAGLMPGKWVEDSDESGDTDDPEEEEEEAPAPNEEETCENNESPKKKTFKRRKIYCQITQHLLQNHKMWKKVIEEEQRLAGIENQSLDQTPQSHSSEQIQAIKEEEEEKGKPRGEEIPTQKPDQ

## Cc1cc(=O)[nH]c2ccc(OCCCC(=O)N3CCC(C)CC3)cc12 [mc2, 6-(4-(4-methylpiperidin-1-yl)-4-oxobutoxy)-4-methylquinolin-2(1H)-one]
PDE3A
  pIC50: 5.70
Isolated rat atria [1]; 10 μM mc2 + 1 μM isoprenaline
  ACF (% increase baseline): 3±1 % increase baseline
Isolated rat atria [1]; 100 μM mc2 + 1 μM isoprenaline
  ACF (% increase baseline): 60±5 % increase baseline
Isolated rat atria [1]; compound alone, 100 μM, 20 min
  ACF reached in 20 min: 40±7 % HSBL
  ACFmin within 20 min: 36±6 % HDBL
Isolated rat atria [1]; compound alone, 100 μM, at addition
  ACF change when compound was added (initial): -1.76%
Isolated rat atria [1]; compound alone, 100 μM
  ACFmax at the beginning of adding the compound: increased continuously from the beginning
  ACFmin at the beginning of adding the compound (initial decrease): -6 % HDBL
Isolated rat atria [1]; isoprenaline 10^-6 M + compound 10^-5 M
  isoprenaline-augmented ACF in presence of compound: 3±1 % HSBL
Isolated rat atria [2]; 10 μM mc2 + 1 μM isoprenaline
  ACR (% increase baseline): 50±10 % increase baseline
Isolated rat atria [2]; 100 μM mc2 + 1 μM isoprenaline
  ACR (% increase baseline): 6±7 % increase baseline
Isolated rat atria [2]
  ACR increase, percentage over the base line: did not change

## Cc1cc(=O)[nH]c2ccc(OCCCC(=O)N3CCC(O)CC3)cc12 [mc3, 6-(4-(4-hydroxypiperidin-1-yl)-4-oxobutoxy)4-methylquinolin-2(1H)-one]
PDE3A
  pIC50: 6.00
Isolated rat atria [1]; [3]
  effect on isoprenaline concentration-response curve (ACF): did not change
Isolated rat atria [1]; compound alone, 100 μM
  ACF increase, percentage over the base line: did not change
Isolated rat atria [2]; [3]
  effect on isoprenaline concentration-response curve (ACR): did not make any significant changes
Isolated rat atria [2]
  ACR increase, percentage over the base line: did not change

## Cc1cc(=O)[nH]c2ccc(OCCCC(=O)N3CCCC3)cc12 [mc6, 6-(4-oxo-4-(pyrrolidin-1-yl)butoxy)-4-methylquinolin-2(1H)-one]
Isolated rat atria [1]; compound alone, 100 μM
  ACF increase, percentage over the base line: 11±4%
Isolated rat atria [2]
  ACR increase, percentage over the base line: 65±6%
  isoprenaline-induced ACR in presence of compound: 91±6 % HSBL

## CC(C)NCC(O)c1ccc(O)c(O)c1 (stereo not shown) [isoprenaline, isoprenaline hydrochloride]
Isolated rat atria [1]; [4]
  ACF (% increase baseline): 14±6 % increase baseline
Isolated rat atria [1]; isoprenaline alone
  threshold concentration of ACFmax curve: 10^-10 M
Isolated rat atria [1]; isoprenaline alone, 3×10^-8 M
  maximum ACFmax: 21 % HSBL
Isolated rat atria [1]; isoprenaline alone, 10^-6 M
  ACF maximum, higher than systolic base line (HSBL): 14±6 % HSBL
  ACFmin, higher than diastolic base line (HDBL): 10.23±5 % HDBL
Isolated rat atria [1]; isoprenaline alone, cumulative concentrations
  threshold concentration for ACF increase: 10^-10 M
Isolated rat atria [2]; [4]
  ACR (% increase baseline): 68±12 % increase baseline
Isolated rat atria [2]; isoprenaline alone
  threshold concentration for ACR increase: 10^-10 M

## CN(C(=O)CCCOc1ccc2[nH]c(=O)ccc2c1)C1CCCCC1 [cilostamide, 4-(1,2-dihydro-2-oxoquinolin-6-hydroxy)-N-cyclohexyl-N-methylbutanamide]
Isolated rat atria [1]; compound + isoprenaline 3×10^-6 M
  maximum ACFmax in combination with isoprenaline: 25±5 % HSBL
Isolated rat atria [1]; compound + isoprenaline 10^-6 M
  maximum ACFmin in combination with isoprenaline: 39 ±7 % HDBL
Isolated rat atria [1]; compound added 20 min before isoprenaline
  potentiation of the effect of isoprenaline on ACF: about 2.86 fold
Isolated rat atria [1]; compound alone, 100 μM, 20 min
  ACFmax within 20 min: 11±6 % HSBL
  ACFmin within 20 min: 16±6 % HDBL
Isolated rat atria [1]; compound alone, 100 μM
  ACFmax at the beginning of adding the compound: 24±9 % HSBL
  ACFmin at the beginning of adding the compound (initial decrease): 9±4 % HDBL
Isolated rat atria [2]
  ACR increase, percentage over the base line: 42±10%
  isoprenaline-induced ACR in presence of compound: 51±11 % HSBL

Reference: article PMC5569452 (Iranian Journal of Basic Medical Sciences, 2017)
